Test results reported in paper PMC3098311 (Nature, 2011).
Entries after “also recorded” stand apart in the source; their conditions may differ. Where a SMILES comes first, the peptide text is derived from it. [ ]: non-standard residue; d: D form. Tyr(3-I) = N[C@@H](Cc1ccc(O)c(I)c1)C(=O)O; Hyp = O=C(O)[C@@H]1C[C@@H](O)CN1

Legend:
[1] = target: T1, FLS2 (Arabidopsis thaliana, UniProt Q9FL28); assay: Direct binding assay, saturation and specific binding of ^125I-Tyr-CLV3p
Summary of the method: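 HA-tagged FLS2 was expressed for 6 h in fls2 mesophyll protoplasts (2.5 × 10^5 cells). Pelleted extract (50 μg total protein) was in pH 5.8 MES/KOH binding buffer with MgCl2, NaCl and DTT. Extract was incubated with 100 fmol 125I-Tyr-CLV3p, with or without unlabeled Tyr-CLV3p, for 30 min on ice. Bound label was collected on BSA-blocked glass-fibre filters and gamma-counted. Specific binding = total minus non-specific (10–20 μM unlabeled). Kd came from saturation/Scatchard nonlinear regression and sites per cell from Bmax; s.d., n=3.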

[2] = target: FLS2-BAK1 interaction (Arabidopsis thaliana, UniProt Q94F62+Q9FL28); assay: FLS2-BAK1 interaction by co-IP in protoplasts; type: cell-based; settings: for block of flg22- and CLV3p-triggered FLS2-BAK1 interaction: antagonist peptide at 50 μM
FLS2-BAK1 interaction, sequence (Q9FL28 24-1173): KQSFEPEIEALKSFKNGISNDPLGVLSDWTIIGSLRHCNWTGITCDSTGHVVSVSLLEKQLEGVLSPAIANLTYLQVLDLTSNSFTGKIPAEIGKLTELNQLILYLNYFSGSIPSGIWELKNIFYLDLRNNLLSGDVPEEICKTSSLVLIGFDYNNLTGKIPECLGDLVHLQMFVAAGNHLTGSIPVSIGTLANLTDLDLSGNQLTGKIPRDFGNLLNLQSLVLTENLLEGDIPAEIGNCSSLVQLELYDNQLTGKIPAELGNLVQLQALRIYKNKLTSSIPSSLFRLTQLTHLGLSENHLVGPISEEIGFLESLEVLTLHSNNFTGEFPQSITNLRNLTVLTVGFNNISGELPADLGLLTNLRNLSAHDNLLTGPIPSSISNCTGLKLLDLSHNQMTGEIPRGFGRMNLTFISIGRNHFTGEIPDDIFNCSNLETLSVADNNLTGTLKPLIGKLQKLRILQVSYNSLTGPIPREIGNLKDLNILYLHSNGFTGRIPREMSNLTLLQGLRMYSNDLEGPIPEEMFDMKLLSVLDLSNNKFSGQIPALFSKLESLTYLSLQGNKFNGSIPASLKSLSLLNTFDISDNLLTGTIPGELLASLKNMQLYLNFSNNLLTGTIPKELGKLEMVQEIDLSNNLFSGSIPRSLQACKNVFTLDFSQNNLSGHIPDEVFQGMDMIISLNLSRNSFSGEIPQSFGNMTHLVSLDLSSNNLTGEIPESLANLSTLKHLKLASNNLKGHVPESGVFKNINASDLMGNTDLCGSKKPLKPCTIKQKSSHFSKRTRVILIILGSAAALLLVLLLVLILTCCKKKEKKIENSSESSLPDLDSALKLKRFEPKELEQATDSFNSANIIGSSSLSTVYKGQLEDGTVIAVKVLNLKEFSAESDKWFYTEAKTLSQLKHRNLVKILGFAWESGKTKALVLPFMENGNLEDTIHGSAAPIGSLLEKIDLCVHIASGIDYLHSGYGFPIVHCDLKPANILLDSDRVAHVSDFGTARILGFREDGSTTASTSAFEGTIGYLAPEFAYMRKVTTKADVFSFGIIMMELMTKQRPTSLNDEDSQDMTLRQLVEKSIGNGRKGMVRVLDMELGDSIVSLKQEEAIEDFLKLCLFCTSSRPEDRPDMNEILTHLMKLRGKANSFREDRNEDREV
FLS2-BAK1 interaction, sequence (Q94F62 26-615 partner): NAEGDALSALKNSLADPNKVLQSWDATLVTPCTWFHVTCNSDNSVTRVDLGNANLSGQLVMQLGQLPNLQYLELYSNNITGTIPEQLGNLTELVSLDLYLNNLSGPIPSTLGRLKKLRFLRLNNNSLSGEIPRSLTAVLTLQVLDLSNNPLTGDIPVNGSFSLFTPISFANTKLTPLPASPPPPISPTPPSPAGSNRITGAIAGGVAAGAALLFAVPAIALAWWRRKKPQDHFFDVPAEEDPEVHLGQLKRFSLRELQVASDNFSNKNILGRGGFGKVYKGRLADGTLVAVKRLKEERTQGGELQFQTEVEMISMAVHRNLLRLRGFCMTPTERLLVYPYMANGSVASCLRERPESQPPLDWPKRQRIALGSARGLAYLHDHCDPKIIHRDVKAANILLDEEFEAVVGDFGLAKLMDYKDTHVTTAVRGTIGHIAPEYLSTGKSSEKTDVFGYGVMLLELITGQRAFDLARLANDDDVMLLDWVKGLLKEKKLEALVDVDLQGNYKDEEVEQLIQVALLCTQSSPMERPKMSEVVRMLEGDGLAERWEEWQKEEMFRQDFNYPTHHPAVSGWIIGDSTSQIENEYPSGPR
Summary of the method: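 Mesophyll protoplasts came from 4-week soil-grown plants (23°C, 12 h/12 h). They were co-transfected with FLS2-HA and BAK1-FLAG and incubated for 6 h at room temperature. Cells were then exposed to flg22 (1, 10 nM), CLV3p (1 μM) or CLE40p (1 μM) for 10 min. Complexes were immunoprecipitated with anti-FLAG and detected with anti-HA on immunoblot.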

[3] = target: T1, FLS2; assay: Binding competition analysis with unlabeled peptides; settings: unlabeled peptide; ^125I-Tyr-CLV3p 1 nM; 30 min on ice; non-specific binding with 10 μM unlabeled Tyr-CLV3p; n=3
Summary of the method: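 FLS2-HA expressed for 6 h in fls2 mesophyll protoplasts (2.5 × 10^5 cells); pellet from vortexed, iced and 10,000 ×g-spun extract in 25 mM MES/KOH pH 5.8, 3 mM MgCl2, 10 mM NaCl (50 μg protein). Incubated 30 min on ice with 100 fmol 125I-Tyr-CLV3p ± unlabeled competitor; blocked glass-fibre filtration, cold wash, gamma counting; specific = total − nonspecific (10–20 μM unlabeled); non-linear regression.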

[4] = test system: SAM; assay: Assay for CLV3p-mediated SAM arrest; type: in vivo, Arabidopsis; settings: 1 μM peptide in liquid medium
Summary of the method: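 Col-0 and fls2 seeds, twenty per dish, grown in liquid 0.5× MS with 0.5% sucrose (pH 5.8), with or without 1 μM CLV3p. SAMs were cut, fixed overnight at 4°C in 4% paraformaldehyde/4% DMSO, eosin-stained and paraffin-embedded. Sections of 8 μm were Giemsa-stained (0.1%, 5 min) and imaged by light microscopy.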

[5] = test system: FRK1, WRKY29 and WRKY30; assay: qRT-PCR of flg22 early marker genes in protoplasts; type: cell-based, Arabidopsis; settings: peptides for 1 h, 1 μM CLV3p, 1 μM CLE40p, n=3
Summary of the method: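 Mesophyll protoplasts were treated with peptides for 1 h. Total RNA was extracted with TRIzol, and cDNA was made from 1 μg RNA with M-MLV reverse transcriptase. SYBR green real-time PCR followed, with ACT2 as the control gene.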

[6] = test system: pWUS::GUS; assay: pWUS::GUS reporter staining in the SAM; type: in vivo, Arabidopsis; settings: seedlings grown 8 days with 1 μM peptide
Summary of the method: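 pWUS::GUS seedlings were grown 8 days in liquid 0.5× MS/0.5% sucrose with or without 1 μM CLV3p, ΔCLV3p or flg22. They were fixed in 90% cold acetone for 20 min. Seedlings were vacuum-infiltrated with pH 7.0 phosphate buffer containing ferro/ferricyanide, Triton X-100, EDTA and 1 mM X-Gluc, then held 3 h at 37°C. Samples were dehydrated to 70% ethanol and imaged under a stereomicroscope.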

[7] = test system: Arabidopsis seedlings; assay: Seedling growth inhibition analysis; type: in vivo; settings: for root growth: WT seedlings, flg22 1, 10 nM, CLV3p 1 μM or CLE40p 1 μM
Summary of the method: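 Col-0, fls2, Ler, fls2-24 and clv2-1 seedlings were grown in 6-well plates in liquid 0.5× MS, 0.5% sucrose, pH 5.8. Treatment was flg22 (1, 10 nM) or CLV3p (1 μM), and growth was assessed after 6 or 8 days.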

[8] = test system: endogenous MPK3 and MPK6; assay: In-gel kinase assay of MAPK activation in mesophyll protoplasts; type: cell-based, Arabidopsis
[9] = test system: FRK1, WRKY29, WRKY30, MYB15, MYB51 and PEP3; assay: qRT-PCR of immune marker genes in isolated SAM tissues; type: in vivo, Arabidopsis; settings: n=3
[10] = test system: WUS; assay: qRT-PCR of WUS in isolated SAM tissues; type: in vivo, Arabidopsis; settings: 1 μM CLV3p for 1 h; WT and mutant seedlings; n=3
Summary of the method: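 Seedlings grew 8 days in liquid 0.5× MS, 0.5% sucrose, pH 5.8, then got 1 h peptide treatment (1 nM or 1 μM). SAM tissues were harvested after snap-freezing in liquid nitrogen, and RNA was TRIzol-extracted. SYBR Green real-time qRT-PCR used ACT2 as the control gene.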

T1 sequence (Q9FL28 24-1173): as the sequence (Q9FL28 24-1173) above

## CC(C)C[C@H](NC(=O)[C@@H]1CCCN1C(=O)[C@H](CC(=O)O)NC(=O)[C@@H]1C[C@@H](O)CN1C(=O)CNC(=O)[C@H](CO)NC(=O)[C@@H]1C[C@@H](O)CN1C(=O)[C@@H](NC(=O)[C@@H](NC(=O)[C@H](CCCNC(=N)N)NC(=O)[C@@H](N)Cc1ccc(O)c(I)c1)[C@@H](C)O)C(C)C)C(=O)N[C@@H](Cc1c[nH]cn1)C(=O)N[C@@H](Cc1c[nH]cn1)C(=O)O [^125I-Tyr-CLV3p] (H-[Tyr(3-I)]RTV[Hyp]SG[Hyp]DPLHH-OH; N-terminus and C-terminus assumed)
[1]
  Kd: 34.7 nM
[1]; estimated from Bmax and 50 ug protein from 2.5 × 10^5 cells, total cell extracts
  binding sites per cell: 6.36 × 10^4 binding sites per cell
[1]; wild-type FLS2 expressed in null fls2 protoplasts, non-specific binding with 20 μM unlabeled Tyr-CLV3p, n=3
  specific binding of ^125I-Tyr-CLV3p: showed specific binding; also recorded: specifically binds to FLS2

## QRLSTGSRINSAKDDAAGLQ [flg22-Δ2]
[2]
  block of flg22- and CLV3p-triggered FLS2-BAK1 interaction: effectively competed with and blocked flg22 and CLV3p signalling
[2]; listed as Flg22-Δ2
  block of flg22- and CLV3p-triggered FLS2-BAK1 interaction: blocks CLV3p and flg22 signalling
[3]
  competition with ^125I-Tyr-CLV3p for specific binding to FLS2: could be competed

## RQVP^hTGSDPLHH [CLE40p, reference compound]
[4]
  SAM growth arrest: triggered the growth arrest of SAM
[5]
  flg22 early marker gene activation: did not promote
[6]
  repression of pWUS::GUS reporter: repression of WUSCHEL (WUS)
[7]; 6 or 8 days
  root growth: root growth inhibition

## RTVP^hSGP^hDPLH [ΔCLV3p]
[8]; Fig. 1a, data not shown
  activating or blocking FLS2 signalling: ineffective in activating or blocking FLS2 signalling

## RTVP^hSGP^hDPLHH [CLV3p]
[2]; CLV3p, 10 min
  concentration of equal potency in peptide titration, FLS2 and BAK1 co-IP: 1000 nM
[4]
  SAM growth arrest: very active in triggering the typical SAM arrest; also recorded: suppresses the SAM in Col-0 and fls2 plants
[5]
  flg22 early marker gene activation: activated similar early marker genes; also recorded: triggers flg22 marker gene activation
[3]
  competition with ^125I-Tyr-CLV3p for specific binding to FLS2: could be competed
[9]; 1 nM flg22 or 1 μM CLV3p for 1 h, WT and mutant seedlings
  immune marker gene activation in the SAM: in WT, clv1-1, clv2-1 but not fls2-24
[9]; clv3-2 seedlings treated with 0-100 nM CLV3p for 1 h
  exogenous CLV3p needed for complementation of clv3-2 for immune marker gene expression in the SAM: nM range
[10]
  repression of WUS in the SAM: only in the SAM of WT and fls2-24, but not clv1-1 and clv2-1
[8]; protoplasts, 1 μM CLV3p, 1 μM ΔCLV3p or 100 nM flg22 for 10 min
  MAPK activation: activated similar MAPK activities
[6]
  repression of pWUS::GUS reporter: repression of a sensitive pWUS::GUS reporter; also recorded: represses pWUS::GUS expression
[7]; Col-0 and Ler WT seedlings, flg22 1, 10 nM or CLV3p 1 μM, 6 or 8 days
  shoot growth: did not inhibit shoot growth
[7]; 6 or 8 days
  root growth: caused stronger root growth arrest
[7]; clv2-1 seedlings, CLV3p 1 μM
  root growth arrest in the clv2-1 mutant: abolished
[7]; fls2 and fls2-24 seedlings, flg22 1, 10 nM or CLV3p 1 μM
  growth effect in two independent fls2 mutants: retained

## YRTVP^hSGP^hDPLHH [Tyr-CLV3p]
[3]
  competition with ^125I-Tyr-CLV3p for specific binding to FLS2: could be competed
